Key:
[1] = folding enthalpy; higher = less favourable; fluorescence melt of hairpins on a sequencing array, two-state fit; conditions: sodium 0.088 M
Summary of the method: (§1)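 To match UV melts, fitted temperatures were raised by 9.35 °C. These fits were bootstrapped two-state models that gave melting temperature and folding enthalpy, combined by inverse variance over four replicates. The input was normalised Cy3 fluorescence of library hairpins with annealed Cy3 and quencher oligos on a sequenced MiSeq flow cell, imaged in 50 mM Na-HEPES pH 8.0, 25 mM NaCl in 2.5 °C steps up to 60 °C.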

[2] = melting temperature; fluorescence melt of hairpins on a sequencing array, two-state fit, raised by 9.35 °C to match UV melts; conditions: sodium 0.088 M
Summary of the method: as §1

Sequence | folding enthalpy [1] | Tm [2]
GTTTGAGGAAACTTGAAC (((..((....))..))) | -17.3 kcal/mol | 33.1 °C
GCATGAGGAAACTCGTGC (((.(((....))).))) | -47.4 kcal/mol | 52.9 °C
GGCGCACCGAAAGGTGCC (((..(((....)))))) | -6.69 kcal/mol | 47.5 °C
GTGAGCGAAAGCTGCAC ((((((....))).))) | -13.8 kcal/mol | 48.7 °C
GATCCATGCTGGATC ((((((...)))))) | -35.3 kcal/mol | 52 °C
GGGCCCGAAAGGGTACCC ((((((....)))..))) | -15.1 kcal/mol | 57.3 °C
GCTATGCGAAAGCAAGGC ((..(((....)))..)) | -18.4 kcal/mol | 42.5 °C
GGTACCGAAAGGTCACC ((((((....))).))) | -17.7 kcal/mol | 46.8 °C
GACTTGCGAAAGCAGGTC (((.(((....))).))) | -34.6 kcal/mol | 60 °C
GTAGCGCGAAAGCGTTAC (((.(((....))).))) | -23.1 kcal/mol | 58.3 °C
GGCGACGAAAGTCTGCC ((((((....))).))) | -36.6 kcal/mol | 59.2 °C
GGACTAGGAAACTAGTTC (.(((((....))))).) | -31.9 kcal/mol | 41.3 °C
GCCTCCACGAAAGTGGGC (((..(((....)))))) | -7.76 kcal/mol | 46.9 °C
GATCAAGCAGTTGATC ((((((....)))))) | -31.8 kcal/mol | 46.6 °C
GGCTGTGGAAACACAGTC (.(((((....))))).) | -28.2 kcal/mol | 54.2 °C
GATACGGGAAACTGTGTC ((.((.(....).)).)) | -20.1 kcal/mol | 33.6 °C
GATCGGAGGCCCGATC ((((((....)))))) | -34.1 kcal/mol | 56.4 °C
GATGAGCGAAAGCTGATC (((.(((....))).))) | -22.1 kcal/mol | 45.9 °C
GATCCCGACTGGGATC ((((((....)))))) | -38.5 kcal/mol | 65.8 °C
GATCAGGTCCCTGATC ((((((....)))))) | -39 kcal/mol | 54.6 °C
GTTTCCGAAAGGAAAAAC ((((((....)))..))) | -15.1 kcal/mol | 36.8 °C
GCGGGAGGAAACTTCCGC ((((.((....)).)))) | -40.1 kcal/mol | 58.6 °C
GATCCCCTATGGGATC ((((((....)))))) | -36.9 kcal/mol | 60.8 °C

Sequence | folding enthalpy [1] | Tm [2]
GCGGTCGAAAGACTTCGC ((((((....)))..))) | -21.6 kcal/mol | 47.6 °C
GATCCCGCTGGGATC ((((((...)))))) | -37.4 kcal/mol | 63.2 °C
GACACCGAAAGGTATGTC ((((((....)))..))) | -19.6 kcal/mol | 39.2 °C
GGGTTCGAAAGAACCCCC ((((((....)))..))) | -9.24 kcal/mol | 68.2 °C
CTTTTGAAAAAAAG (((((....))))) | -7.85 kcal/mol | 30.1 °C
GGTAACGAAAGTTAAACC ((((((....)))..))) | -16.1 kcal/mol | 32.3 °C
CGTCCCCGGAAACGGACG (((..(((....)))))) | -21.1 kcal/mol | 42.2 °C
CGATTGCGGAAACGCTCG (((..(((....)))))) | -15.9 kcal/mol | 33.5 °C
GAGGGCGAAAGCCCCCTC ((((((....)))..))) | -7.33 kcal/mol | 42.7 °C
GAGGAGCGAAAGCTCTC (((.(((....)))))) | -9.17 kcal/mol | 48.2 °C
GTGAGGGGAAACCCTCGC (.(((((....))))).) | -34 kcal/mol | 53.5 °C
CGCTCTCGGAAACGAGCG (((..(((....)))))) | -17.5 kcal/mol | 46 °C
GGGTCACGAAAGTGCCCC (((.(((....))).))) | -27.4 kcal/mol | 63 °C
GCGACATGTCGC ((((....)))) | -37 kcal/mol | 63.8 °C
GGAATTCGAAAGAATCC (((.(((....)))))) | -20.9 kcal/mol | 39 °C
GGTGATGGAAACATCGTC (..((((....))))..) | -18.1 kcal/mol | 32.9 °C
CCTGTGAAAACAGG (((((....))))) | -17 kcal/mol | 51.6 °C
GATCGTGTTGACGATC ((((((....)))))) | -29.3 kcal/mol | 57.4 °C
GCCCTATCGAAAGATGGC (((..(((....)))))) | -23.5 kcal/mol | 37.5 °C
GTTGTATCGAAAGATAAC (((..(((....)))))) | -27.3 kcal/mol | 37.1 °C
CGTATGCGGAAACGCACG (((..(((....)))))) | -9.53 kcal/mol | 40.7 °C
GTAGATCCGAAAGGATAC (((..(((....)))))) | -11.1 kcal/mol | 30.4 °C
GCCAACGAAAGTTGAGGC ((((((....)))..))) | -19.4 kcal/mol | 48.5 °C

Sequence | folding enthalpy [1] | Tm [2]
GGTCACGGAAACGTAACC (((.(((....))).))) | -31.5 kcal/mol | 42.1 °C
GCGTGAGGAAACTTACGC ((((.((....)).)))) | -33.8 kcal/mol | 52 °C
GCCAATTCGAAAGAAGGC (((..(((....)))))) | -20.6 kcal/mol | 38 °C
GTGTCACGAAAGTGCAC (((.(((....)))))) | -26 kcal/mol | 53.5 °C
GATGCCGAAAGGCAAATC ((((((....)))..))) | -10.4 kcal/mol | 35.4 °C
GCGTACGAAAGTAAGCGC ((((((....)))..))) | -30.9 kcal/mol | 56.8 °C
GCAAGGCGAAAGCTTTGC ((((.((....)).)))) | -39 kcal/mol | 63.9 °C
GATTGCGGAAACGCAATC (((((((....))))))) | -37.8 kcal/mol | 67.9 °C
GTAAAACGAAAGTTTAC (((.(((....)))))) | -17.4 kcal/mol | 35.2 °C
GAGCAGGGAAACCTACTC (((.(((....))).))) | -22.1 kcal/mol | 39.5 °C
GATCGTTAGCACGATC ((((((....)))))) | -32.3 kcal/mol | 51.4 °C
GCATAGCGAAAGCTGTGC (((.(((....))).))) | -50.8 kcal/mol | 59.9 °C
GAGACAGAAATGTCTC ((((((....)))))) | -34.4 kcal/mol | 52.5 °C
GTAGTTGAAAAACTAC ((((((....)))))) | -30.9 kcal/mol | 48.9 °C
GAAGCTGGAAACAGCCTC ((.((((....)))).)) | -13.8 kcal/mol | 32.6 °C
GATCTCAAAGAGATC ((((((...)))))) | -37.6 kcal/mol | 55.2 °C
GCCAGCGAAAGCTTTGGC ((((((....)))..))) | -23.8 kcal/mol | 51.4 °C
GACGAGGCGAAAGCCGTC (((..(((....)))))) | -8.76 kcal/mol | 51.5 °C
GATCATACTAATGATC ((((((....)))))) | -34.9 kcal/mol | 46.8 °C
GATATGGGAAACCATGTC ((.((((....)))).)) | -29 kcal/mol | 41.8 °C
GTGCCGACGAAAGTCCAC (((..(((....)))))) | -8.42 kcal/mol | 53.8 °C
GCTGACGAAAGTCCAGC ((((((....))).))) | -24.7 kcal/mol | 54.5 °C
CGCACGGAAACGTGGGCG ((((((....)))..))) | -12.8 kcal/mol | 56.3 °C

Sequence | folding enthalpy [1] | Tm [2]
GCGAGCCTCGC ((((...)))) | -21.9 kcal/mol | 49.7 °C
GAGAAACCGAAAGGTCTC (((..(((....)))))) | -16.8 kcal/mol | 34.1 °C
GCGACCCCGAAAGGGCGC (((..(((....)))))) | -29.1 kcal/mol | 67.7 °C
GCCGGGACGAAAGTCGGC (((..(((....)))))) | -29.8 kcal/mol | 60.9 °C
CGCGGACCATTCCGCG ((((((....)))))) | -37.3 kcal/mol | 65.3 °C
GTTCGTCGAAAGACAAC (((.(((....)))))) | -17.2 kcal/mol | 42.5 °C
GTTGGTGGAAACACTGAC ((..(((....)))..)) | -15.9 kcal/mol | 34.8 °C
GAATGCGAAAGCATCTTC ((((((....)))..))) | -23.4 kcal/mol | 53 °C
GACTCCGAAAGGATCGTC ((((((....)))..))) | -23.3 kcal/mol | 42.1 °C
GCCGGGCGAAAGCCCCGC ((.((((....)))).)) | -16.2 kcal/mol | 54.4 °C
GTGGAAGCGAAAGCTCAC (((..(((....)))))) | -18.8 kcal/mol | 44.3 °C
GACTAAGGAAACTTAGTC (((((((....))))))) | -35.1 kcal/mol | 52.5 °C
GTCTGAGGAAACTCAGAC (((((((....))))))) | -45.5 kcal/mol | 63.8 °C
GTAGTCGAAAGACGTAC ((((((....))).))) | -19.1 kcal/mol | 47.6 °C
GTTCACGGAAACGTGGAC ((.((((....)))).)) | -29.2 kcal/mol | 52.8 °C
GCCAAAGGAAACTTTGGC (((((((....))))))) | -44.4 kcal/mol | 64 °C
GCTATAGAAATATAGC ((((((....)))))) | -32.9 kcal/mol | 42.8 °C
GACGTAGGAAACTACACC (..((((....))))..) | -10.2 kcal/mol | 25.2 °C
GATCCGTTGCCGGATC ((((((....)))))) | -46.8 kcal/mol | 58.4 °C
GTGGGCGGAAACGCCTAC ((.((((....)))).)) | -16.3 kcal/mol | 56.5 °C
GAGCCCGAAAGGGGGCTC ((((((....)))..))) | -22.8 kcal/mol | 68.6 °C
GGCTAACGAAAGTTGGCC (((.(((....))).))) | -44.2 kcal/mol | 60.1 °C
GATCAGTGTCCTGATC ((((((....)))))) | -36.2 kcal/mol | 49.6 °C

Reference: the array DNA melting data of Ke et al. (doi:10.1101/2024.01.08.574731)
